Experiment [1] has as its system Staphylococcus aureus. The experiment is described as follows: Antibacterial activity against Methicillin-sensitive Staphylococcus aureus assessed as inhibition of bacterial growth at <= 0.008 ug/ml by CLSI broth microdilution method. The format is functional. Put shortly:
(§1)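 Recent clinical isolates from skin/soft tissue, bloodstream and respiratory specimens. Tested by broth microdilution per CLSI M7-A7 and M100-S18, with the appropriate quality controls. The thymidine content of the test medium was assessed to rule out artifactual inhibition.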

The test system of experiment [2] is Staphylococcus aureus. In words: Antibacterial activity against Methicillin-resistant Staphylococcus aureus assessed as inhibition of bacterial growth at 0.015 ug/ml by CLSI broth microdilution method. The format is functional. Put shortly: as §1
For orientation: Broth dilution looks for growth in wells or tubes with falling amounts of substance.

The test system of experiment [3] is Streptococcus sp. 'group A'. In words: Antibacterial activity against Beta-hemolytic Streptococcus group A assessed as inhibition of bacterial growth at <= 0.008 ug/ml by CLSI broth microdilution method. The format is functional. Put shortly: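 Clinical isolates from skin/soft tissue, bloodstream and respiratory specimens were tested by broth microdilution per CLSI M7-A7 and M100-S18, with quality controls. Values are the number of isolates inhibited at each concentration, or MIC / percent susceptible. Highest concentration tested was 8 µg/ml for iclaprim and trimethoprim-sulfamethoxazole, and 64 µg/ml for trimethoprim.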

Experiment [4] relates to Streptococcus sp. 'group B'. The experiment is described as follows: microbe, parasite or virus in culture. The conditions noted are these: read-out: INH.
In the next experiment the test system is Enterococcus faecalis. In words: microbe, parasite or virus in culture. The conditions noted are these: read-out: INH.
In another experiment the test system is Enterococcus faecium. The experiment is described as follows: microbe, parasite or virus in culture. The conditions noted are these: read-out: INH.
Experiment [5] relates to Staphylococcus aureus. The experiment is described as follows: microbe, parasite or virus in culture. The conditions noted are these: read-out: INH.
The test system of experiment [6] is Staphylococcus aureus. The experiment is described as follows: microbe, parasite or virus in culture. The conditions noted are these: read-out: INH. This is another data set of the same source.
Experiment [7] deals with Streptococcus sp. 'group A'. In words: microbe, parasite or virus in culture. The conditions noted are these: read-out: INH.

For the molecule `COc1cc(Cc2cnc(N)nc2N)c2c(c1OC)OC(C1CC1)C=C2` (centres undefined), the “inhibition (INH)” value was found to be 0.1% with Staphylococcus aureus [1] and 30.5% in experiment [3]. The inhibition at 0.015 µg/mL in the experiment with Staphylococcus aureus [2] was 0.4%.
Consider `COc1cc(Cc2cnc(N)nc2N)cc(OC)c1OC` [TRIMETHOPRIM], for which the inhibition at 16 µg/mL in experiment [4] turned out to be 100%; with Enterococcus faecalis, 70.6%. For the same molecule, the inhibition at 32 µg/mL with Enterococcus faecium amounted to 55.1%; in the experiment with Staphylococcus aureus [5] it was 98.7%; with Staphylococcus aureus [6], 94.1%; in [7] it was 100%.

Values taken from ChEMBL document CHEMBL1649441, “Potency and bactericidal activity of iclaprim against recent clinical gram-positive isolates” (2009).
